The values below come from ChEMBL document CHEMBL5055648, “Design, synthesis, and biological evaluation of novel Bcr-AblT315I inhibitors incorporating amino acids as flexible linker” (Bioorg Med Chem, 2021).

This assay concerns K-562R. Description: Antiproliferative activity against T315I mutant expressing human K-562R cells assessed as inhibition of cell proliferation at 100 uM incubated for 48 hrs by MTT assay relative to control. In kind it is functional. Summed up: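 MTT growth assay. K562 and K562R (T315I) cells grown in RPMI 1640 with 10% FBS. Hek293 and EA.hy926 cells grown in DMEM with 10% FBS. About 2.5 × 10^3 exponential-phase cells per well, preincubated 12 h at 37 °C in 5% CO2. Serially diluted compounds added for 48 h, then MTT at 0.5 mg/mL final for 4 h. Formazan dissolved in DMSO, A490 read, IC50 calculated from inhibition ratios.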

Structures are written as SMILES.

On to `Cc1ccc(NC(=O)c2ccc(CN3CCN(C)CC3)cc2)cc1Nc1nccc(-c2cccnc2)n1` [IMATINIB], for which the inhibition at 100 µM came out at 45%.

What is called inhibition is the percentage by which the read-out fell short of the control.
